Data set [1] in a line: melting temperature; fluorescence melt of hairpins on a sequencing array, two-state fit, raised by 9.35 °C to match UV melts. As to conditions: sodium 0.088 M. An outline of the steps:
(§1)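 Bootstrapped two-state fits yielded melting temperature and folding enthalpy for library hairpins. Cy3 fluorescence, with annealed Cy3 and quencher oligos, was imaged on a sequenced MiSeq flow cell in 50 mM Na-HEPES pH 8.0, 25 mM NaCl in 2.5 °C steps up to 60 °C, and normalised to pre-quench Cy3 and to control constructs. Four replicates were combined by inverse variance, and fitted temperatures were raised by 9.35 °C to match UV melts.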

Data set [2] can be described thus: folding enthalpy; higher = less favourable; fluorescence melt of hairpins on a sequencing array, two-state fit. As to conditions: sodium 0.088 M. An outline of the steps: as §1

Consider GCCCCCCGAAAGGGTGGC (((.(((....))).))), for which, in data set [1], the Tm worked out at 64.2 °C. Besides, the folding enthalpy in data set [2] is -138 kJ/mol.

Regarding GCCCCCGAAAGGGAGGGC ((((((....)))..))), in data set [1], the Tm amounted to 59.8 °C. The folding enthalpy in data set [2] is -125 kJ/mol.

Regarding GCCCCCGAAAGGGCAGGC ((((((....)))..))), the Tm in data set [1] was 50.4 °C. The folding enthalpy in data set [2] was -75 kJ/mol.

Take GCCCCCGAAAGGGGAGGC ((((((....)))..))): in data set [1], the Tm worked out at 59.9 °C. Also, the folding enthalpy in data set [2] was -57.9 kJ/mol.

Take GCCCCCGAAAGGGTGGC ((((((....))).))): in data set [1], the Tm turned out to be 65.9 °C. The folding enthalpy in data set [2] was -87.8 kJ/mol.

GCCCCCGGAAACGGAGGC (((.(((....))).))): the Tm in data set [1] was 54.9 °C. The folding enthalpy in data set [2] was -146 kJ/mol.

Regarding GCCCCGCGAAAGCGACGC ((..(((....)))..)), the Tm in data set [1] was 31.3 °C. Also, in data set [2], the folding enthalpy was -44.1 kJ/mol.

For GCCCCGCGAAAGCGATGC ((..(((....)))..)), the Tm in data set [1] turned out to be 34.2 °C. The folding enthalpy in data set [2] is -49 kJ/mol.

On to GCCCCGCGAAAGCGCGGC (((.(((....))).))), for which the Tm in data set [1] turned out to be 64.4 °C. In addition, in data set [2], the folding enthalpy is -72.8 kJ/mol.

GCCCCGCGAAAGCGGTGC ((.((((....)))).)): the Tm in data set [1] was 61.5 °C. The folding enthalpy in data set [2] is -65.8 kJ/mol.

Regarding GCCCCGCGAAAGCGTTGC ((..(((....)))..)), in data set [1], the Tm was determined as 33.5 °C. Further, the folding enthalpy in data set [2] was -40.8 kJ/mol.

For GCCCCTGGAAACAGAGGC (((.(((....))).))), the Tm in data set [1] came to 46.3 °C. Besides, the folding enthalpy in data set [2] is -116 kJ/mol.

For GCCCGAGGAAACTCAGGC (((.(((....))).))), the Tm in data set [1] stood at 45.1 °C. Further, in data set [2], the folding enthalpy was -114 kJ/mol.

In the case of GCCCGCGAAAGCGGTGGC ((((((....)))..))), the Tm in data set [1] is 57.7 °C. Further, the folding enthalpy in data set [2] is -51 kJ/mol.

As for GCCCGCGGAAACGCAGGC (((.(((....))).))), the Tm in data set [1] stood at 62.4 °C. For the same sequence, the folding enthalpy in data set [2] was -136 kJ/mol.

GCCCGCGGAAACGCGGAC (.(((((....))))).): the Tm in data set [1] was 57 °C. Moreover, the folding enthalpy in data set [2] was -41 kJ/mol.

As to GCCCGCTCGAAAGAGGGC (((..(((....)))))), in data set [1], the Tm worked out at 54.6 °C. Also, the folding enthalpy in data set [2] is -170 kJ/mol.

As to GCCCGGACGAAAGTCGGC (((..(((....)))))), the Tm in data set [1] is 50.9 °C. The folding enthalpy in data set [2] is -60.6 kJ/mol.

Regarding GCCCGGCGAAAGCAGAGC ((.(.((....)).).)), in data set [1], the Tm is 47.4 °C. Besides, in data set [2], the folding enthalpy was -60.5 kJ/mol.

For the sequence GCCCGGCGAAAGCGGCGC ((.(.((....)).).)), in data set [1], the Tm is 64.6 °C. The folding enthalpy in data set [2] is -88.3 kJ/mol.

As for GCCCGTGGAAACACAGGC (((.(((....))).))), the Tm in data set [1] stood at 50.4 °C. The folding enthalpy in data set [2] was -124 kJ/mol.

Regarding GCCCGTGGAAACGTGGGC ((((..(....)..)))), in data set [1], the Tm came out at 54.9 °C. Besides, the folding enthalpy in data set [2] is -131 kJ/mol.

For the sequence GCCCTAGAAATAGGGC ((((((....)))))), the Tm in data set [1] was 59.1 °C. Further, in data set [2], the folding enthalpy is -156 kJ/mol.

Turning to GCCCTAGGAAACTAGGAC (.(((((....))))).), in data set [1], the Tm amounted to 37.7 °C. For the same sequence, the folding enthalpy in data set [2] was -82.1 kJ/mol.

Regarding GCCCTCCCGAAAGGGGGC (((..(((....)))))), the Tm in data set [1] is 58 °C. The folding enthalpy in data set [2] was -67.5 kJ/mol.

For the sequence GCCCTCGAAAGAGAAGGC ((((((....)))..))), in data set [1], the Tm was 48.3 °C. For the same sequence, in data set [2], the folding enthalpy is -93.1 kJ/mol.

On to GCCCTCGAAAGAGCAGGC ((((((....)))..))), for which, in data set [1], the Tm was found to be 44.9 °C. The folding enthalpy in data set [2] is -104 kJ/mol.

As for GCCCTCGAAAGAGCCGGC ((((((....)))..))), the Tm in data set [1] worked out at 40.4 °C. Also, in data set [2], the folding enthalpy was -77 kJ/mol.

GCCCTCGAAAGAGTAGGC ((((((....)))..))): the Tm in data set [1] turned out to be 49 °C. The folding enthalpy in data set [2] was -123 kJ/mol.

Consider GCCCTCGAAAGAGTTGGC ((((((....)))..))), for which the Tm in data set [1] is 44 °C. Moreover, in data set [2], the folding enthalpy is -97 kJ/mol.
